Measured values as given in ChEMBL document CHEMBL5338714, “Design, synthesis and biological evaluation of biphenyl-benzamides as potent FtsZ inhibitors” (Eur J Med Chem, 2022).
Converted amounts (≈) assume the structure as drawn. The source made the active and inactive calls. The calls are words filed in the database; no cut-off is given here.

Assays:
[1] = Cytotoxicity against African green monkey Vero cells assessed as reduction in cell viability incubated for 72 hrs by alamar blue staining based assay; type: toxicity; details: chlorocebus sabaeus
Method in brief: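 Vero cells seeded at about 2 × 10^3 per well, 37 °C, 5% CO2. Compound added after 24 h and incubated 72 h. AlamarBlue (1:10 v/v) then added for 3 h in the dark, read at Ex/Em 560/590 nm. CC50 is the lowest concentration causing 50% loss of viability.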

[2] = Metabolic stability in human liver microsomes assessed as compound remaining preincubated for 5 mins followed by NADPH addition measured after 45 mins by LC/MS analysis; type: ADME, Microsome; details: time 50 min, read-out: Stability
Method in brief: (§1)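 Liver microsomes (final protein 0.75 mg/mL) with compound in 100 mM phosphate buffer pH 7.4, preincubated 5 min at 37 °C. Reaction started with NADPH regeneration system, stopped at 5, 15, 30 and 45 min with acetonitrile containing internal standard. Percent remaining measured by LC/MS, with ketanserin as reference; variation given as RSD of area ratio.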

[3] = target: T1, Cell division protein FtsZ (Staphylococcus aureus) (UniProt P0A031); experiment: Inhibition of recombinant Staphylococcus aureus FtsZ assessed as FtsZ polymerization at 10 ug/ml preincubated for 10 mins followed by GTP addition measured after 20 mins by TEM analysis; details: dose 10.0 µg/ml, time 30.0 min
T1 sequence (whole entry): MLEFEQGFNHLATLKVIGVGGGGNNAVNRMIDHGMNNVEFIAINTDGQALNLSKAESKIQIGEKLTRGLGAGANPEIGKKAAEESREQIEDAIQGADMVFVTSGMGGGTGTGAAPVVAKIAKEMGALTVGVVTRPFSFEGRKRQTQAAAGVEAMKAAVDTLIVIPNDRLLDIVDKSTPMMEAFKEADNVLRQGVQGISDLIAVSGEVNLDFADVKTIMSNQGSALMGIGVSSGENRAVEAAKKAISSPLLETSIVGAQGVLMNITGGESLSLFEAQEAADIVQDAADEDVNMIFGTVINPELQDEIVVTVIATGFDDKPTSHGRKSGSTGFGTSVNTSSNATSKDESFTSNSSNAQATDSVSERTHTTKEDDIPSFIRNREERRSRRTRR
Method in brief: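 Recombinant S. aureus FtsZ (12 µM) preincubated 10 min at room temperature with compound in DMSO, in 50 mM Hepes-KOH pH 6.8. KCl 50 mM, MgCl2 5 mM and GTP 1 mM then added, 20 min at 37 °C. Samples placed on glow-discharged carbon grids, stained with 1% phosphotungstic acid, imaged by TEM.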

[4] = Metabolic stability in rat liver microsomes assessed as intrinsic clearance preincubated for 5 mins followed by NADPH addition measured upto 45 mins by LC/MS analysis; type: ADME, Microsome; details: time < 50 min, read-out: CLH
Method in brief: (§2)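 Liver microsomes at 0.75 mg/mL final protein, with test article and NADPH regeneration system (6 mM) in 100 mM phosphate buffer, pH 7.4. Preincubated 5 min at 37 °C, then started with NADPH. Quenched with acetonitrile containing internal standard at 5, 15, 30 and 45 min, centrifuged, and percent remaining measured by LC/MS. Ketanserin served as reference.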

[5] = Metabolic stability in rat liver microsomes assessed as compound remaining preincubated for 5 mins followed by NADPH addition measured after 45 mins by LC/MS analysis; type: ADME, Microsome; details: time 50 min, read-out: Stability; method in brief: as §1
[6] = target: T1, Cell division protein FtsZ (Staphylococcus aureus); experiment: Inhibition of recombinant Staphylococcus aureus FtsZ assessed as FtsZ polymerization at 10 ug/ml in presence of GTP by absorbance based turbidity assay; details: dose 10.0 µg/ml
Method in brief: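 Recombinant S. aureus FtsZ (12 µM) with 1 mM GTP and compound in 50 mM Hepes, 50 mM KCl, 5 mM MgCl2. Polymerization followed continuously at 25 °C as light scattering (A340).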

Staphylococcus aureus [7] = experiment: Induction of resistance in Staphylococcus aureus ATCC29213 assessed as fold increase in MIC at 0.5 times MIC after 18 passages incubated for 24 hrs by resistance development assay; type: functional
Method in brief: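 Serial passage of S. aureus ATCC29213. Initial MIC was found by broth microdilution. Bacteria from the 0.5 × MIC tubes (duplicate) were diluted to about 5 × 10^5 CFU/mL and re-exposed to compound for 24 h at 35 °C, then fold increase in MIC was determined. Repeated for 18 passages, with norfloxacin as comparator.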

[8] = Selectivity index, ratio of CC50 for African green monkey Vero cells to MIC for Bacillus subtilis ATCC9372; type: toxicity, cell-based; details: read-out: Selectivity Index
Method in brief: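 CC50 in Vero cells (72 h Alamar blue) divided by broth microdilution MIC against B. subtilis ATCC9372.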

Staphylococcus aureus [9] = experiment: Selectivity ratio of MBC for Staphylococcus aureus ATCC25923 to MIC for Staphylococcus aureus ATCC25923; type: functional
Method in brief: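 After 24 h of broth microdilution, 5 µL from clear wells plated on LB agar and incubated aerobically for 24 h at 37 °C. MBC is the lowest concentration with no colonies. Ratio is MBC over MIC, with ≤4 taken as bactericidal and >4 as bacteriostatic.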

[10] = Metabolic stability in human liver microsomes assessed as intrinsic clearance preincubated for 5 mins followed by NADPH addition measured upto 45 mins by LC/MS analysis; type: ADME, Microsome; details: time < 50 min, read-out: CLH; method in brief: as §2
[11] = Metabolic stability in human liver microsomes assessed as compound remaining preincubated for 5 mins followed by NADPH addition measured immediately by LC/MS analysis; type: ADME, Microsome; details: read-out: Stability; method in brief: as §1
[12] = Metabolic stability in rat liver microsomes assessed as compound remaining preincubated for 5 mins followed by NADPH addition measured after 5 mins by LC/MS analysis; type: ADME, Microsome; details: time 10 min, read-out: Stability; method in brief: as §1
[13] = Metabolic stability in mouse liver microsomes assessed as compound remaining preincubated for 5 mins followed by NADPH addition measured after 15 mins by LC/MS analysis; type: ADME, Microsome; details: time 20 min, read-out: Stability; method in brief: as §1
[14] = Metabolic stability in rat liver microsomes assessed as compound remaining preincubated for 5 mins followed by NADPH addition measured immediately by LC/MS analysis; type: ADME, Microsome; details: read-out: Stability
Bacillus subtilis [15] = experiment: Bactericidal activity against Bacillus subtilis ATCC9372 incubated for 24 hrs by broth microdilution method; type: functional
Method in brief: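 MBC from the broth microdilution plates (MHB, 2-fold dilutions). After 24 h, 5 µL aliquots from clear wells were plated on LB agar and incubated aerobically 24 h at 37 °C, then colonies counted. MBC = lowest concentration with no colonies.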

[16] = Metabolic stability in mouse liver microsomes assessed as compound remaining preincubated for 5 mins followed by NADPH addition measured after 45 mins by LC/MS analysis; type: ADME, Microsome; details: time 50 min, read-out: Stability; method in brief: as §1
Staphylococcus aureus [17] = experiment: Antibacterial activity against Staphylococcus aureus ATCC25923 assessed as reduction in bacterial count at 4 times MIC measured for 3 hrs by time kill curve assay; type: functional, organism-based
Method in brief: (§3)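 Time-kill: log-phase cultures diluted to about 10^6 CFU/mL in MHB with compound at 1×, 2×, 4× or 8× MIC (vancomycin at 2× MIC), shaken at 37 °C. Samples taken at 3, 6, 12 and 24 h, serially diluted and plated on LB agar. Colonies counted after 24 h at 37 °C; detection limit 10^3 CFU/mL.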

[18] = Metabolic stability in human liver microsomes assessed as compound remaining preincubated for 5 mins followed by NADPH addition measured after 30 mins by LC/MS analysis; type: ADME, Microsome; details: time 35 min, read-out: Stability; method in brief: as §1
Bacillus subtilis [19] = experiment: Antibacterial activity against Bacillus subtilis ATCC9372 assessed as reduction in bacterial count at 2 times MIC measured for 3 hrs by time kill curve assay; type: functional, organism-based; method in brief: as §3

SMILES: Cc1cc(Cl)ccc1-c1cccc(COc2ccc(F)c(C(N)=O)c2F)c1
- CC50 at 72 h [1]: > 20 µg/mL
- remaining at 0.75 h [2]: 75%
- inhibition [3]: Active
- CLint scaled [4]: 183 mL/min/kg
- remaining at 0.75 h [5]: 10%
- inhibition [6]: Active
- fold change (FC) (Staphylococcus aureus [7]): 4
- selectivity ratio [8]: > 645
- Selectivity ratio (Staphylococcus aureus [9]): 2
- CLint scaled [10]: 15.5 mL/min/kg
- remaining at 0 min [11]: 100%
- remaining at 5 min [12]: 73.7%
- remaining at 0.25 h [13]: 11.9%
- remaining at 0 min [14]: 100%
- MBC (Bacillus subtilis [15]): 0.063 µg/mL (≈ 0.162 µM)
- remaining at 0.75 h [16]: 0.46%
- Activity (Staphylococcus aureus [17]): Active
- remaining at 0.5 h [18]: 83.4%
- Activity (Bacillus subtilis [19]): Active
